Experimental findings from ChEMBL document CHEMBL1121524, “Studies of hypolipidemic agents. 1. Synthesis and hypolipidemic activities of alkoxycinnamic acid derivatives” (1980) are described below.

The species entered for experiment [1] is Rattus norvegicus. In words: Tested for the hypolipidemic activity, expressed as percent decrease in Triglyceride in rat, at dosage of 100 mg for 6 days by Ryan and Rasho method. Format: functional. In short, it runs like this: (§1)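 Male Sprague-Dawley rats, 4 weeks old, kept on CE-2 chow for at least 1 week, then grouped (generally five per group). Compound was mixed into CE-2 powder and fed ad libitum for the stated period; controls received plain CE-2 powder. Diet level is given as mg/100 g (mg%), about equal to mg/kg/day. Total serum triglyceride was measured by the Ryan and Rasho method and reported as percent depression versus control group mean. Significance was p < 0.05.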

The species named for experiment [2] is Rattus norvegicus. The experiment in a line: Tested for the hypolipidemic activity, expressed as percent decrease in serum cholesterol in rat, at dosage of 100 mg for 6 days by Zak et al method. It counts as functional. In short, it runs like this: (§2)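 Male Sprague-Dawley rats, 4 weeks old, kept on CE-2 chow for at least 1 week, then grouped (generally five per group). Compound was mixed into CE-2 powder and fed ad libitum for the stated period; controls received plain CE-2 powder. Diet level is given as mg/100 g (mg%), about equal to mg/kg/day. Total serum cholesterol was measured by the Zak et al. method and reported as percent depression versus control group mean. Significance was p < 0.05.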

Experiment [3] deals with Rattus norvegicus. The experiment in a line: In vivo hypolipidemic activity, expressed as percent decrease in Triglyceride in rat, at dosage of 100 mg for 7 days. It counts as functional. In short, it runs like this: as §1
Experiment [4] is filed under the species Rattus norvegicus. In words: Hypolipidemic activity expressed as percentage decrease in triglyceride in rat, at dosage of 50 mg for 7 days. Format: functional. In short, it runs like this:
as §1

Experiment [5] is filed under the species Rattus norvegicus. In words: Hypolipidemic activity, expressed as percent decrease in serum cholesterol in rat, at dosage of 100 mg for 7 days by Zak et al method. It counts as functional. The gist of the method:
as §2

In experiment [6] the test system is Rattus norvegicus. The experiment in a line: In vivo hypolipidemic activity, expressed as percent decrease in serum cholesterol in rat, at dosage of 20 mg for 7 days. Format: functional. In short, it runs like this:
as §2

For experiment [7], the species on record is Rattus norvegicus. In words: tested for the hypolipidemic activity, expressed as percent decrease in serum cholesterol in rat, at dosage of 10 mg for 7 days by Zak et al method. It counts as functional. In short, it runs like this: as §2
The species named for experiment [8] is Rattus norvegicus. The experiment in a line: tested for the hypolipidemic activity, expressed as percent decrease in Triglyceride in rat, at dosage of 10 mg for 7 days by Ryan and Rasho method. Format: functional. The gist of the method: as §1
For experiment [9], the species on record is Rattus norvegicus. The experiment in a line: Tested for the hypolipidemic activity, expressed as percent decrease in serum cholesterol in rat, at dosage of 50 mg for 7 days. It counts as functional. In short, it runs like this:
as §2

In experiment [10] the test system is Rattus norvegicus. In words: In vivo hypolipidemic activity, expressed as percent decrease in serum triglyceride in rat, at dosage of 20 mg for 7 days.
The species named for experiment [11] is Rattus norvegicus. In words: Tested for the hypolipidemic activity, expressed as percent decrease in Triglyceride in rat, at dosage of 10 mg for 7 days by Ryan and Rasho method. Format: functional. In short, it runs like this:
as §1

The species entered for experiment [12] is Rattus norvegicus. The experiment in a line: Tested for the hypolipidemic activity, expressed as percent decrease in serum cholesterol in rat, at dosage of 10 mg for 7 days by Zak et al method. It counts as functional. The gist of the method: as §2
For experiment [13], the species on record is Rattus norvegicus. The experiment in a line: tested for the hypolipidemic activity, expressed as percent decrease in Triglyceride in rat, at dosage of 75.8 mg for 7 days by Ryan and Rasho method. Format: functional. In short, it runs like this:
as §1

For experiment [14], the species on record is Rattus norvegicus. In words: Tested for the hypolipidemic activity, expressed as percent decrease in serum cholesterol in rat, at dosage of 75.8 mg for 7 days by Zak et al method. It counts as functional. In short, it runs like this:
as §2

Experiment [15] is filed under the species Rattus norvegicus. The experiment in a line: tested for the hypolipidemic activity, expressed as percent decrease in Triglyceride in rat, at dosage of 50 mg for 3 days by Ryan and Rasho method. Format: functional. In short, it runs like this:
as §1

Experiment [16] is filed under the species Rattus norvegicus. In words: Tested for the hypolipidemic activity, expressed as percent decrease in Triglyceride in rat, at dosage of 100 mg for 3 days by Ryan and Rasho method. Format: functional. In short, it runs like this:
as §1

For experiment [17], the species on record is Rattus norvegicus. In words: Tested for the hypolipidemic activity, expressed as percent decrease in serum cholesterol in rat, at dosage of 100 mg for 3 days by Zak et al method. Format: functional. The gist of the method: as §2
Experiment [18] is filed under the species Rattus norvegicus. In words: tested for the hypolipidemic activity, expressed as percent decrease in serum cholesterol in rat, at dosage of 50 mg for 3 days by Zak et al method. It counts as functional. The gist of the method:
as §2

Experiment [19] concerns Rattus norvegicus. The experiment in a line: tested for the hypolipidemic activity, expressed as percent decrease in Triglyceride in rat, at dosage of 20 mg/kg 0 mg for 7 days by Ryan and Rasho method.
Experiment [20] is filed under the species Rattus norvegicus. In words: Tested for the hypolipidemic activity, expressed as percent decrease in Triglyceride in rat, at dosage of mg for 7 days by Ryan and Rasho method. Format: functional. The gist of the method:
as §1

Experiment [21] is filed under the species Rattus norvegicus. The experiment in a line: tested for the hypolipidemic activity, expressed as percent decrease in Triglyceride in rat, at dosage of 20 mg for 7 days by Ryan and Rasho method. Format: functional. The gist of the method: as §1
Experiment [22] is filed under the species Rattus norvegicus. In words: Tested for the hypolipidemic activity, expressed as percent decrease in serum cholesterol in rat, at dosage of 20 mg for 7 days by Zak et al method. Format: functional. In short, it runs like this: as §2
The species entered for experiment [23] is Rattus norvegicus. The experiment in a line: Tested for the hypolipidemic activity, expressed as percent decrease in Triglyceride in rat, at dosage of 102 mg for 7 days by Ryan and Rasho method. Format: functional. In short, it runs like this: as §1
The species named for experiment [24] is Rattus norvegicus. The experiment in a line: Tested for the hypolipidemic activity, expressed as percent decrease in serum cholesterol in rat, at dosage of 102 mg for 7 days by Zak et al method. It counts as functional. In short, it runs like this: as §2

Each structure is given as a SMILES string.

Turning to `O=C(/C=C/c1ccccc1)OCC(O)CO` (centres undefined), the figures for the Decrease in the experiment filed under Rattus norvegicus [1] and in the experiment listed under Rattus norvegicus [2] were 16% and 6%, respectively.
Regarding `CCCCCCCCCCCCCCCCOc1ccc(/C=C/C(=O)OCC(O)CO)cc1` (centres undefined), the Decrease with Rattus norvegicus [3] is reported as 62%; in the experiment filed under Rattus norvegicus [4], 17%; in the experiment listed under Rattus norvegicus [5] it was 26%; in the experiment with Rattus norvegicus [6] it was 9%; in the experiment listed under Rattus norvegicus [7] it was -4%; in the experiment filed under Rattus norvegicus [8], 11%. In addition, the Decrease in the experiment listed under Rattus norvegicus [9] came out at 19%; in the experiment with Rattus norvegicus [10], 8%.
`O=C(/C=C/c1ccc(Oc2ccccc2)cc1)OCCCCl`: the Decrease in the experiment listed under Rattus norvegicus [1] was 54%; in the experiment filed under Rattus norvegicus [11] it was 13%; in the experiment filed under Rattus norvegicus [2], 32%; in the experiment listed under Rattus norvegicus [12], 4%; in the experiment with Rattus norvegicus [6], 17%; in the experiment on Rattus norvegicus [10] it was -2%.
On to `CCCCCCCCCCCCCCCC(=O)OCC(O)COC(=O)/C(C)=C/c1ccc(OCCCCCCCCCCCCCC)cc1` (centres undefined), for which the Decrease in the experiment listed under Rattus norvegicus [13] is recorded as -19%; in the experiment filed under Rattus norvegicus [14] it was 3%.
Regarding `CCCCCCCCCCCCCCCCOc1ccc(/C=C(\C)C(=O)OCCCl)cc1`, the Decrease in the experiment filed under Rattus norvegicus [15] was determined as 26%; in the experiment listed under Rattus norvegicus [16], 48%; in the experiment filed under Rattus norvegicus [17], 24%; in the experiment with Rattus norvegicus [6] it was 20%; in the experiment listed under Rattus norvegicus [18], 20%; in the experiment with Rattus norvegicus [10], 5%.
Consider `CCCCCCCCCCCCCCCCOc1ccc(/C=C/C(=O)OCCCl)cc1`, for which the Decrease is 43% in the experiment listed under Rattus norvegicus [4], 17% in the experiment on Rattus norvegicus [6], -4% in the experiment filed under Rattus norvegicus [9] and 17% in the experiment on Rattus norvegicus [19].
As for `CCCCCCCCCCCCCCCCOc1ccc(/C=C(\C)C(=O)OCC(O)CO)cc1` (centres undefined), the Decrease in the experiment listed under Rattus norvegicus [16] is reported as 68%; in the experiment listed under Rattus norvegicus [4], 28%; in the experiment listed under Rattus norvegicus [17], 32%; in the experiment with Rattus norvegicus [6], 11%; in the experiment listed under Rattus norvegicus [9], 15%; in the experiment with Rattus norvegicus [10] it was 5%.
On to `CCCCCCCCCCCCOc1ccc(/C=C(\C)C(=O)OCC(O)CO)cc1` (centres undefined), for which the Decrease is given as 53% in the experiment listed under Rattus norvegicus [4]; 16% in the experiment with Rattus norvegicus [6]; 9% in the experiment filed under Rattus norvegicus [7]; 10% in the experiment listed under Rattus norvegicus [8]; 26% in the experiment listed under Rattus norvegicus [9]; 33% in the experiment on Rattus norvegicus [10].
Turning to `CCCCCCCCCCCCOc1ccc(/C=C(\C)C(=O)OCC(COC(=O)/C(C)=C/c2ccc(OCCCCCCCCCCCC)cc2)OC(=O)/C(C)=C/c2ccc(OCCCCCCCCCCCC)cc2)cc1` (centres undefined), the Decrease came out at 28% in the experiment listed under Rattus norvegicus [20] and 2% in the experiment filed under Rattus norvegicus [9].
On to `CCCCCCCCCCCCOc1ccc(/C=C(\C)C(=O)O)cc1`, for which the Decrease was 31% in the experiment filed under Rattus norvegicus [4]; 32% in the experiment listed under Rattus norvegicus [21]; 14% in the experiment listed under Rattus norvegicus [7]; 13% in the experiment listed under Rattus norvegicus [8]; 7% in the experiment listed under Rattus norvegicus [22]; 17% in the experiment filed under Rattus norvegicus [9].
Consider `C=C(C)C(=O)OCCOC(=O)/C=C/c1ccc(Oc2ccccc2)cc1`, for which the Decrease in the experiment filed under Rattus norvegicus [16] is -15%; in the experiment listed under Rattus norvegicus [17], 14%.
Regarding `CCCCCCCCCCCCCCCCOc1ccc(/C=C/C(=O)OCCOC(=O)/C=C/c2ccc(OCCCCCCCCCCCCCCCC)cc2)cc1`, the Decrease in the experiment listed under Rattus norvegicus [16] is -4%; in the experiment listed under Rattus norvegicus [17] it was 9%.
As to `CCCCCCCCCCCCCCCC(=O)OCC(COC(=O)/C(C)=C/c1ccc(OCCCCCCCCCCCCCC)cc1)OC(=O)CCCCCCCCCCCCCCC` (centres undefined), the Decrease is 5% in the experiment listed under Rattus norvegicus [23] and 18% in the experiment filed under Rattus norvegicus [24].
On to `CCCCCCCCCCCCCCCCOc1ccc(/C=C(\C)C(=O)OCCS(=O)(=O)[O-])cc1.[Na+]`, for which the Decrease in the experiment filed under Rattus norvegicus [16] was 36%; in the experiment filed under Rattus norvegicus [17], 8%.
`CCCCOc1ccc(/C=C/C(=O)OCCN2CCOCC2)cc1.Cl`: the Decrease is -32% in the experiment filed under Rattus norvegicus [16] and -9% in the experiment filed under Rattus norvegicus [17].
For the compound `CCCCCCCCCCCCCCOc1ccc(/C=C(\C)C(=O)OCC(O)CO)cc1` (stereo in doubt; 97), the Decrease in the experiment on Rattus norvegicus [3] was 52%; in the experiment filed under Rattus norvegicus [4] it was 43%; in the experiment filed under Rattus norvegicus [5], 45%; in the experiment with Rattus norvegicus [6], 14%; in the experiment listed under Rattus norvegicus [9], 25%; in the experiment with Rattus norvegicus [10], 33%.
